A short description of series [1]: Cytotoxicity against African green monkey Vero cells assessed as reduction in cell viability incubated for 72 hrs by alamar blue staining based fluorescence microplate reader analysis. The series is classed as toxicity. The conditions noted are these: African green monkey (Chlorocebus sabaeus). An outline of the steps:
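Vero cell cytotoxicity was read out by Alamar Blue (MABA) and expressed as IC50. Other details follow earlier reports.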

Series [2] can be described thus: Metabolic stability in human liver microsomes assessed as half life and mesured upto 60 mins in presence of NADPH. The note with it: 1 h. It counts as ADME, Microsome. An outline of the steps:
(§1)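 Compounds were incubated with human liver microsomes for 60 min, with or without NADPH cofactor. Substrate concentration after 60 min was normalized to the time-zero concentration to give % remaining. Half-life was derived from the incubations, and intrinsic clearance was calculated as CLint(mic) = 0.693/half-life/mg microsomal protein per mL.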
(Liver microsomes are a subcellular fraction often used to study metabolism.)

Series [3] is described as follows: Metabolic stability in human liver microsomes assessed as intrinsic clearance and mesured upto 60 mins in presence of NADPH. The note with it: 1 h. The series is classed as ADME, Microsome.
Series [4] is described as follows: Metabolic stability in human liver microsomes assessed as parent compound remaining and mesured after 60 mins in presence of NADPH. It counts as ADME, Microsome. The note with it: read-out: Stability. An outline of the steps:
as §1

Series [5] can be described thus: Metabolic stability in human liver microsomes assessed as parent compound remaining and mesured after 60 mins in absence of NADPH. It counts as ADME, Microsome. The conditions noted are these: 1 h.
Series [6] has as its target Voltage-gated inwardly rectifying potassium channel KCNH2 (Homo sapiens, UniProt Q12809). Nature of the series: Inhibition of human ERG at 10 uM by patch-clamp electrophysiology assay. It counts as toxicity. An outline of the steps:
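hERG K+ channel current was measured by manual patch-clamp electrophysiology with the test compound at 10 μM. […] The inhibition rate is the average of three individual measurements.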
Background: The patch-clamp technique gives a direct electrical read-out from membranes.

Series [7] deals with Mycobacterium tuberculosis. Nature of the series: Antimycobacterial activity against drug susceptible Mycobacterium tuberculosis V4207 assessed as bacterial growth inhibition incubated for 7 to 14 days by MABA assay. It counts as functional. The note with it: time 7-14 day.
[8] abbreviates: Mycobacterium tuberculosis, V4207, read-out: MIC90.

In brackets after ≈: the same amount, converted by molar mass.

Voltage-gated inwardly rectifying potassium channel KCNH2, sequence (Q12809 whole entry): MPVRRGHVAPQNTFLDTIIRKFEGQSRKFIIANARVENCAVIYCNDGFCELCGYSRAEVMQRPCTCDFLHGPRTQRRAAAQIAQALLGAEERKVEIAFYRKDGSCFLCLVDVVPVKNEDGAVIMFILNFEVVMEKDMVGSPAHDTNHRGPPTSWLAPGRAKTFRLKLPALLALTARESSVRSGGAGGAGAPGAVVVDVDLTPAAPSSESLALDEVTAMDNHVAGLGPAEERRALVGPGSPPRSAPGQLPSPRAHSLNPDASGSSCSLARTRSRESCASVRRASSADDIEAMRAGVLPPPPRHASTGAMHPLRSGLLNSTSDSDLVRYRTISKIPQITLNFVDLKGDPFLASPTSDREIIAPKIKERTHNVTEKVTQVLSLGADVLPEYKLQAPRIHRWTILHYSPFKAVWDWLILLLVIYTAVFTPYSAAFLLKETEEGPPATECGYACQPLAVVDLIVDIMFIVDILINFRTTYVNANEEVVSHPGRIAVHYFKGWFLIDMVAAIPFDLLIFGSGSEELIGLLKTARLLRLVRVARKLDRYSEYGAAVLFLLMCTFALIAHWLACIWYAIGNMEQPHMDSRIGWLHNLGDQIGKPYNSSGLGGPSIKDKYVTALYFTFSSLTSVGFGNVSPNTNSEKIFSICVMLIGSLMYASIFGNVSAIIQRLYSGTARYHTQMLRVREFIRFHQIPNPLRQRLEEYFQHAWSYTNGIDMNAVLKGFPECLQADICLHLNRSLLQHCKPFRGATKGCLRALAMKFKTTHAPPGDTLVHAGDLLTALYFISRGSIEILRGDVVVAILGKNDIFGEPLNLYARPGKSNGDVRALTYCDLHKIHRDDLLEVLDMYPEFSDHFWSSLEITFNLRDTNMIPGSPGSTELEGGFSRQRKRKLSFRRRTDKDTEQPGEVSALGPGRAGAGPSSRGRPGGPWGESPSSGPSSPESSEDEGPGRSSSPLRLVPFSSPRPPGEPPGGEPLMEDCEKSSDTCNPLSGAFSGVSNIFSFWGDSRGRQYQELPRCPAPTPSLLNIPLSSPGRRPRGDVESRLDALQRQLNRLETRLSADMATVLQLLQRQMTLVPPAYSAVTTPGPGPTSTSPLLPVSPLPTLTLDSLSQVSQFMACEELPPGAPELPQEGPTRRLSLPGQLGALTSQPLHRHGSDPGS

As usually defined, the IC50 is the concentration that inhibits the measured activity by half. Take `CC(C)c1ccc(-c2cncc(CN3CC[Si](C)(C)CC3)c2)cc1`: the IC50 at 72 h in series [1] is at least 32 mg/L. With `CC(C)c1ccc(-c2ccnc(CN3CCC4(CC3)OCCCO4)c2)cc1`, in series [1], the IC50 at 72 h was at least 32 mg/L. With `CC(C)c1ccc(-c2ccnc(CNC3CCCCCCC3)c2)cc1`, the half-maximal inhibitory concentration (IC50) at 72 h in series [1] came to 16 mg/L (≈ 47.5 µM). As to `c1ccc(-c2ccc(-c3ccnc(CN4CCC5(CCCCC5)CC4)c3)cc2)cc1`, in series [1], the IC50 at 72 h was at least 32 mg/L.

Take `C[Si]1(C)CCN(Cc2cc(-c3ccc(C4CCCCC4)cc3)ccn2)CC1`: the 50% inhibitory concentration (IC50) at 72 h in series [1] is at least 32 mg/L. For the molecule `c1ccc(-c2ccc(-c3ccnc(CN4CCC5(CCCC5)CC4)c3)cc2)cc1`, the 50% inhibitory concentration (IC50) at 72 h in series [1] came out at 16 mg/L (≈ 41.8 µM). The t1/2 in series [2] is 49.5 min. Also, the CLH in series [3] was found to be 28 µL/min/mg. In series [4], the remaining at 1 h turned out to be 43.1%. In addition, in series [5], the Stability entry is “Stable”. Further, the “inhibition (INH)” value in series [6] came to 52.7%. Turning to `CC(C)Cc1ccc(-c2ccnc(CN3CC[Si](C)(C)CC3)c2)cc1`, the half-inhibitory concentration (IC50) at 72 h in series [1] was at least 32 mg/L. For `c1cc(-c2ccc(-c3ccoc3)cc2)cc(CN2CCC3(CCCC3)CC2)n1`, in series [2], the t1/2 is recorded as 1.8 min. In series [3], the CLH came out at 758 µL/min/mg. Besides, the remaining at 1 h in series [4] is 0.2%. Also, the Stability result in series [5] is “Stable”. For `CC(C)Cc1ccc(-c2ccnc(CN3CCC(C)CC3)c2)cc1`, the IC50 at 72 h in series [1] was at least 32 mg/L.

Turning to `CC(C)c1ccc(-c2ccnc(CNC3CCCCCC3)c2)cc1`, in series [1], the half-maximal inhibitory concentration (IC50) at 72 h amounted to 16 mg/L (≈ 49.6 µM).

As for `CC(C)c1ccc(-c2ccnc(CNC34CC5CC(CC(C5)C3)C4)c2)cc1`, in series [1], the half-maximal inhibitory concentration (IC50) at 72 h stood at 16 mg/L (≈ 44.4 µM). For `CC(C)(C)c1ccc(-c2ccnc(CN3CC[Si](C)(C)CC3)c2)cc1`, the half-inhibitory concentration (IC50) at 72 h in series [1] turned out to be 16 mg/L (≈ 45.4 µM). On to `Cc1ccc(-c2ccc(-c3ccnc(CN4CCC5(CCCC5)CC4)c3)cc2)cc1`, for which the concentration for half-maximal inhibition (IC50) at 72 h in series [1] was at least 32 mg/L. For `CC(C)c1ccc(-c2ccnc(CN3CCC4(CCCC4)CC3)c2)cc1`, the t1/2 in series [2] is listed as 11.3 min. The CLH in series [3] stood at 122.9 µL/min/mg. Moreover, the remaining at 1 h in series [4] amounted to 1.5%. Besides, the Stability result in series [5] was “Stable”. `Clc1ccc(-c2ccc(-c3ccnc(CN4CCC5(CCCC5)CC4)c3)cc2)cc1`: in series [1], the IC50 at 72 h was at least 32 mg/L. Turning to `CC(C)c1ccc(-c2nc(CN3CC[Si](C)(C)CC3)co2)cc1`, the half-inhibitory concentration (IC50) at 72 h in series [1] was at least 32 mg/L. Turning to `CC(C)c1ccc(-c2ccnc(CNC3C4CC5CC(C4)CC3C5)c2)cc1` (stereo not drawn), the concentration for half-maximal inhibition (IC50) at 72 h in series [1] was at least 32 mg/L. `CC(C)c1ccc(-c2ccnc(CN3CC[Si](C)(C)CC3)c2)cc1`: the IC50 at 72 h in series [1] is at least 32 mg/L. On the same count and under the same terms, under `C[Si]1(C)CCN(Cc2cc(-c3ccc(-c4ccccc4)cc3)ccn2)CC1` stands at least 32 mg/L. Turning to `O=C(O)Cc1ccccc1Nc1c(Cl)cccc1Cl` [DICLOFENAC], the Stability entry in series [5] was “Stable”. By MIC90 is commonly meant the lowest concentration that inhibits either 90% of growth or 90% of the strains tested, depending on the study. With `NNC(=O)c1ccncc1` [ISONIAZID], in series [7], the MIC90 was determined as 0.04 mg/L (≈ 0.292 µM). For the molecule `NC[C@H]1O[C@H](O[C@H]2[C@H](O)[C@@H](O[C@H]3O[C@H](CO)[C@@H](O)[C@H](N)[C@H]3O)[C@H](N)C[C@@H]2N)[C@H](O)[C@@H](O)[C@@H]1O` [KANAMYCIN], the MIC90 in series [7] (setting [8]) was determined as 2 mg/L (≈ 4.13 µM). For `C[C@H]1COc2c(N3CCN(C)CC3)c(F)cc3c(=O)c(C(=O)O)cn1c23` [LEVOFLOXACIN ANHYDROUS], the MIC90 in series [7] (setting [8]) is 0.125 mg/L (≈ 0.346 µM). Turning to `CC1COc2c(N3CCN(C)CC3)c(F)cc3c(=O)c(C(=O)O)cn1c23` (stereo not drawn) [OFLOXACIN], in series [7] (setting [8]), the MIC90 was 0.5 mg/L (≈ 1.38 µM). As for `CO[C@H]1/C=C/O[C@@]2(C)Oc3c(C)c(O)c4c(O)c(c(/C=N/N5CCN(C)CC5)c(O)c4c3C2=O)NC(=O)/C(C)=C\C=C\[C@H](C)[C@H](O)[C@@H](C)[C@@H](O)[C@@H](C)[C@H](OC(C)=O)[C@@H]1C` [RIFAMPIN], the MIC90 in series [7] (setting [8]) turned out to be 0.063 mg/L (≈ 0.0766 µM). Regarding `C[C@]12CC[C@H]3[C@@H](CCC4=CC(=O)CC[C@@]43C)[C@@H]1CC[C@@H]2O` [TESTOSTERONE], in series [4], the remaining at 1 h is 3.9%. Further, the Stability result in series [5] was “Stable”.
